F508del corr – F508del CFTR correction, initial screen, CFBE line, single point; actives 0.36% (n = 350,000); CFBE cells, YFP halide quenching; stimulated with forskolin plus potentiator P3; % fluorescence drop versus neutral controls; activity (quench increase), % at 7.58 µM;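 active = mean added fluorescence quench of at least 8% versus neutral control, with both replicates also reaching 8%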;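 also: cells transiently co-express mutant CFTR-F508del with the halide-sensitive YFP; corrector assay measuring rescue of mutant channel to the surface after 24 h compound exposure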
EWS-Fli inh – EWS/Fli-driven NR0B1 reporter inhibitors, primary screen, A673 cells, NR0B1 luciferase, luminescence, MLPCN library; inhibition, % at 12.6 µM; AID 651661, 2012; actives 0.67% (n = 350,000); viability-normalised;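 active = mean inhibition of at least 50% after viability correction, with every replicate also passing that limit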;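 also: firefly luciferase signal divided by Alamar Blue viability fluorescence both relative to DMSO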
FN deposit inh – inhibitors of fibronectin matrix deposition, primary screen, AH1F cells, Alexa488-fibronectin fluorescence, plate reader; AH1F fibroblasts, overnight; inhibition, % at 12.6 µM; actives 0.086% (n = 350,000);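 active = mean inhibition across replicates of 30% or more, regardless of how many single replicates reach that level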;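 also: positive control wells lacked labelled fibronectin entirely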
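Assay system: AH1F fibroblast monolayer, labelled fibronectin deposition. Amount: 10000 cells per well. Also added: labelled fibronectin 24 nM. Compound: single-point pinned compound. Incubation: cell attachment 1 h, compound and FN exposure overnight. Detection: fluorescence after three HBSS washes, excitation 485 nm, emission 525 nm. Read-out: inhibition of fibronectin deposition signal.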
PGC1a acetyl inh – inhibitors of PGC1a acetylation signal, primary screen, cell-based, U2OS, AlphaScreen, inhibitor mode; AID 651687, 2012; AlphaScreen anti-acetyl-lysine; with virally co-expressed GCN5 acetyltransferase; actives 0.17% (n = 350,000); inhibition, % at 15.6 µM;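 active = every replicate shows inhibition of at least 40%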;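 also: 0% = neutral control wells and 100% = positive control wells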
Env fusion inh – inhibitors of HIV-1 Env-driven cell-cell fusion, primary screen, HeLa-JRFL effector, CEM21 target cells, luciferase; inhibition, % at 12.3 µM; actives 1.1% (n = 360,000);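 active = mean replicate inhibition score of at least 50 and every replicate individually at or above 50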;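 also: 0% = plate neutral controls and 100% = maraviroc near 300 nM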
PAX8 inh HTS – inhibitors of PAX8-driven TPO luciferase reporter, primary screen, RMG-I cells, single concentration; AID 652154, 2013; actives 1.2% (n = 360,000); inhibition, % at 12.6 µM; SteadyGlo, 24 h;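 active = mean replicate inhibition at least 60% with every replicate also reaching 60%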;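 also: luciferase light reporting Pax8 driven TPO promoter activity; plate controls were median of neutral control wells for no effect and mitoxantrone controls for full effect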
Active calls of the source: *; [ ] = remark or other dose. Hits are enriched below; roughly 2.3% of the tested compounds scored in any of these assays.

Results for C[C@@H]1CN([C@@H](C)CO)C(=O)c2cccc(NC(=O)NC3CCCCC3)c2O[C@@H]1CN(C)S(C)(=O)=O ?
F508del corr: 0; EWS-Fli inh: 1; PGC1a acetyl inh: -3; PAX8 inh HTS: -8

How did CS(=O)(=O)N(Cc1ccc(Cl)cc1)c1ccc(C(=O)Nc2cccnc2)cc1 do in these assays?
Env fusion inh: 60*

How did O=S(=O)(N1CCCCC1)N1CCN(CC(O)COc2ccc3cc(Br)ccc3c2)CC1 (stereo not drawn) do in these assays?
FN deposit inh: 5; PGC1a acetyl inh: 5; Env fusion inh: 63*

What do the screens show for `COc1cc(-c2nccc3cc4c(cc23)OCO4)cc(OC)c1OC`?
F508del corr: 9.2*; EWS-Fli inh: 32; FN deposit inh: 13; PGC1a acetyl inh: 1; Env fusion inh: -14; PAX8 inh HTS: -5

How did COc1ccc(C[C@@H]2CCc3cnnn3COC[C@@H](Cc3ccccc3)NC2=O)cc1 do in these assays?
EWS-Fli inh: -2; FN deposit inh: 2; Env fusion inh: 12[16.7 µM]; PAX8 inh HTS: 0

Results for Cn1c(=O)c2c(nc(Oc3ccc4ccccc4c3)n2C)n(C)c1=O ?
FN deposit inh: 6; PGC1a acetyl inh: 17; Env fusion inh: 102*

How did COc1ccc(CN2CC3(C2)CN(Cc2ccc4c(c2)OCO4)[C@@H](CO)c2[nH]c4cc(OC)ccc4c23)cc1 do in these assays?
F508del corr: 1; EWS-Fli inh: -6; PGC1a acetyl inh: 10

How did CCc1cnc(N2[C@@H](C#N)[C@H](c3ccc(C#CC(C)C)cc3)[C@@H]2CO)s1 do in these assays?
F508del corr: -3; EWS-Fli inh: 17; FN deposit inh: -18; PGC1a acetyl inh: -1; PAX8 inh HTS: -10

How did NC[C@H](Cc1ccccc1)NCCCCC1CCCCC1 do in these assays?
F508del corr: -1; EWS-Fli inh: 8; FN deposit inh: -2; PGC1a acetyl inh: 5; Env fusion inh: 0; PAX8 inh HTS: 17

Results for CO[C@@H](C(=O)N(C)C[C@H]1OCc2ccccc2-c2c(n(C)c3ccccc23)C(=O)N([C@@H](C)CO)C[C@H]1C)c1ccccc1 ?
F508del corr: 0; EWS-Fli inh: -1; FN deposit inh: 1; PGC1a acetyl inh: -31; Env fusion inh: -48[16.7 µM]; PAX8 inh HTS: 10

Results for C=CCC[C@H](Cc1ccc(F)cc1)C(=O)OC[C@@H](NC(=O)[C@H](CC=C)CC(=O)NCCO)C(C)(C)C ?
F508del corr: -2; EWS-Fli inh: 10; FN deposit inh: -5; Env fusion inh: 90*; PAX8 inh HTS: -9

Results for CO[C@H]1CN(C)C(=O)c2ccc(NS(C)(=O)=O)cc2OC[C@H](C)N(CCC(F)(F)F)C[C@H]1C ?
F508del corr: 0; EWS-Fli inh: -4; FN deposit inh: 2; PGC1a acetyl inh: 0; Env fusion inh: 3[16.7 µM]; PAX8 inh HTS: -1

How did C/C=C/c1ccc2c(c1)O[C@H](CN(C)Cc1ccc(C(=O)O)cc1)[C@H](C)CN([C@@H](C)CO)S2(=O)=O do in these assays?
F508del corr: 1; EWS-Fli inh: 7; PGC1a acetyl inh: 20; Env fusion inh: -2[16.7 µM]; PAX8 inh HTS: -10

Results for Cn1cc(C(=O)c2ccc(Cl)cc2Cl)cc1C(=O)N/N=C(\N)COc1ccc(Cl)cc1 ?
F508del corr: 2; EWS-Fli inh: 25; FN deposit inh: 6; PGC1a acetyl inh: -15; Env fusion inh: 37; PAX8 inh HTS: 70*

How did C[C@H]1CN([C@@H](C)CO)C(=O)c2cc(-c3cccc(F)c3)cnc2O[C@H]1CN(C)Cc1cccc(F)c1 do in these assays?
F508del corr: -3; EWS-Fli inh: 15; FN deposit inh: -17; PGC1a acetyl inh: 1; Env fusion inh: 37[16.7 µM]

From PubChem
